Data reported in ChEMBL document CHEMBL3797125, “Discovery of GluN2A-Selective NMDA Receptor Positive Allosteric Modulators (PAMs): Tuning Deactivation Kinetics via Structure-Based Design” (J Med Chem, 2016).
pEC50: −log10 of the molar value.

How the values were obtained:
Glutamate receptor 2 [1] = target: T1, Glutamate receptor 2 (Homo sapiens, UniProt P42262); experiment: Positive allosteric modulation of human GluA2 AMPAR flop isomer expressed in Dox-inducible cells measured every 5 mins by BD calcium indicator dye based-fluorescence analysis in presence of glutamate; type: cell-based
human MDR1 (P-gp) = experiment: Efflux ratio of permeability from basolateral to apical over apical to basolateral side in MDCK cells expressing human MDR1; type: ADME, cell-based, Canis lupus familiaris; settings: dog
Glutamate receptor 2 [2] = target: T1, Glutamate receptor 2; experiment: Positive allosteric modulation of human GluA2 AMPAR flop isomer expressed in Dox-inducible cells at 125 uM measured every 5 mins by BD calcium indicator dye based-fluorescence analysis in presence of glutamate; type: cell-based
[3] = target: T2, Glutamate NMDA receptor; GRIN1/GRIN2A (Homo sapiens, UniProt Q05586+Q12879); experiment: Positive allosteric modulation of GluN1/GluN2A NMDAR (unknown origin) expressed in Dox-inducible cells at 125 uM measured every 5 mins by BD calcium indicator dye based-fluorescence analysis in presence of glutamate/glycine; type: cell-based
Method in brief: (§1)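 GluN2A-containing NMDAR cell line, harvested, seeded, doxycycline 2 µg/mL overnight with 500 µM ketamine for protection, then washed and loaded with calcium dye for 50 min. Compound added at 2x concentration in 2x EC30 Glu (EC30 set daily from Glu dose-response); saturating Gly throughout; fluorescence recorded over 5 min.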

Glutamate receptor 2 [4] = target: T1, Glutamate receptor 2; experiment: Positive allosteric modulation of human GluA2 AMPAR flip isomer expressed in Dox-inducible cells at 125 uM measured every 5 mins by BD calcium indicator dye based-fluorescence analysis in presence of glutamate; type: cell-based
[5] = target: T2, Glutamate NMDA receptor; GRIN1/GRIN2A; experiment: Positive allosteric modulation of GluN1/GluN2A NMDAR (unknown origin) expressed in Dox-inducible cells measured every 5 mins by BD calcium indicator dye based-fluorescence analysis in presence of glutamate/glycine; type: cell-based; method in brief: as §1
Glutamate receptor 2 [6] = target: T1, Glutamate receptor 2; experiment: Positive allosteric modulation of human GluA2 AMPAR flip isomer expressed in Dox-inducible cells measured every 5 mins by BD calcium indicator dye based-fluorescence analysis in presence of glutamate; type: cell-based

T1 sequence (P42262 whole entry): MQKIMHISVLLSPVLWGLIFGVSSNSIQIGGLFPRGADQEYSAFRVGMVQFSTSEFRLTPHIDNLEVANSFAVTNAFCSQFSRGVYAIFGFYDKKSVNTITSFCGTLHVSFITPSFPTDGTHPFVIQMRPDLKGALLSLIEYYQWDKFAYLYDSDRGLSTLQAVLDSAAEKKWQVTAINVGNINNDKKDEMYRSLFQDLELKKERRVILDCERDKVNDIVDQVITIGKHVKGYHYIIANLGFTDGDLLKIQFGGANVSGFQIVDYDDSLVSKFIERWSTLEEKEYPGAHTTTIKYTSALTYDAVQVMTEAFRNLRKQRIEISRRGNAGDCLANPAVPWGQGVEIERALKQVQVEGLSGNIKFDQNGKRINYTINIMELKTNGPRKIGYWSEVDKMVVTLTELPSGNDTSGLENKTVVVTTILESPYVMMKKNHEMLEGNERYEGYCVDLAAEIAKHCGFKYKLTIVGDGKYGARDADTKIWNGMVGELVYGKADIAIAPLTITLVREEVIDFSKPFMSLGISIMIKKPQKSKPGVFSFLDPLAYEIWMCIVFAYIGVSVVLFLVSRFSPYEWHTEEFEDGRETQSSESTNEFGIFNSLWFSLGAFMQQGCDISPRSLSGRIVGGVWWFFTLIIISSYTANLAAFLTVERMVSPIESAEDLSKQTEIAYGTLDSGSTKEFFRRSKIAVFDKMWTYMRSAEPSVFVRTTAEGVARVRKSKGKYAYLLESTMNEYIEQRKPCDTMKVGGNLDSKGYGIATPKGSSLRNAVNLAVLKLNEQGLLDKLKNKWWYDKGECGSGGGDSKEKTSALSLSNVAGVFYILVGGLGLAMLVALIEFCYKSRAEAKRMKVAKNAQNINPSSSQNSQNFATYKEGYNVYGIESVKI

SMILES	pEC50 (Glutamate receptor 2 [1])	efflux ratio (human MDR1 (P-gp))	%max (Glutamate receptor 2 [2]) [%]	%max [3] [%]	%max (Glutamate receptor 2 [4]) [%]	pEC50 [5]	pEC50 (Glutamate receptor 2 [6])
CCN(Cc1cc(=O)n2c(-c3cncnc3)c(C)sc2n1)c1ccc(F)cc1	6.01	1.2	16	148	56	6.86	–
CCNC(=O)c1c(C)sc2nc(CN(C)c3ccc(F)cc3)cc(=O)n12	–	8.6	2	159	2	6.36	–
CCNC(=O)c1c(C)sc2nc(Cn3nc(C(F)(F)F)cc3OCC(C)C)cc(=O)n12	–	3.7	10	60	3	4.24	–
CCNC(=O)c1c(C)sc2nc(CN(CC)c3ccc(F)cn3)cc(=O)n12	–	22	13	170	6	5.77	–
Cc1sc2nc(Cn3nc(C(F)(F)F)cc3Cl)cc(=O)n2c1[C@@H]1C[C@H]1C#N	7.14	5.3	93	151	91	7.53	6.15
CCN(Cc1cc(=O)n2c(C(=O)NC)c(C)sc2n1)c1ccc(F)cc1	–	9.8	38	185	18	6.88	–
CCN(Cc1cc(=O)n2c(C3CCC3)c(C)sc2n1)c1ccc(F)cc1	5.07	–	20	122	38	5.59	4.44
CCN(Cc1cc(=O)n2c(-c3cccnc3)c(C)sc2n1)c1ccc(F)cc1	5.35	1.2	11	144	75	6.77	4.47
CCN(Cc1cc(=O)n2c(C(C)O)c(C)sc2n1)c1ccc(F)cc1 (racemic)	5.26	0.6	30	154	37	6.74	4.49
Cc1sc2nc(COc3ccc(F)cc3)cc(=O)n2c1[C@@H]1C[C@H]1CO	5.64	0.8	6	122	7	6.42	5.27
CCNC(=O)c1c(C)sc2nc(Cc3cc(C#N)ccc3C3CC3)cc(=O)n12	–	44	2	102	2	4.76	–
CCN(Cc1cc(=O)n2cc(C)sc2n1)c1ccc(F)cc1	6.61	1	93	150	95	6.51	6.60
CCN(Cc1cc(=O)n2c([C@@H]3C[C@H]3CO)c(C)sc2n1)c1ccc(F)cc1	6.69	1.2	64	184	84	7.61	6.06
CCNC(=O)c1c(C)sc2nc(Cc3cccc(C(F)(F)F)c3)cc(=O)n12	4.18	20	21	113	18	5.72	–
CCNC(=O)c1c(C)sc2nc(Cc3cc(C#N)ccc3Cl)cc(=O)n12	–	22	0	94	1	4.89	–
CCNC(=O)c1c(C)sc2nc(Cn3ccc(C(F)(F)F)n3)cc(=O)n12	–	21.5	1	99	2	4.77	–
CCNC(=O)c1c(C)sc2nc(Cc3cccc(C#N)c3F)cc(=O)n12	–	3.1	3	102	3	5.04	–
O=c1cc(Cn2nc(C(F)(F)F)cc2Cl)nc2sc(C(F)(F)F)c([C@@H]3C[C@H]3CO)n12	5.60	1	41	144	66	7.14	4.44
CCN(Cc1cc(=O)n2c(CCO)c(C)sc2n1)c1ccc(F)cc1	6.24	0.9	75	168	72	6.80	4.98
